What all share (format): functional
Test [1] has as its system Pseudomonas aeruginosa. As to the kind of experiment: Antimicrobial activity against Pseudomonas aeruginosa PAO1 with rpoN mutation after 24 hrs. The following applies: PAO1, 24 h. Put shortly:
(§1)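 Broth microdilution in LB broth, inoculum 1 × 10⁶ cells/ml. MIC read after 24 h at 37°C as the lowest concentration giving complete growth inhibition by unaided eye. For MBC, 10 μl from each well without visible growth was plated on LB agar and incubated 24 h at 37°C.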

In test [2] the test system is Pseudomonas aeruginosa. Description: Antimicrobial activity against wild type Pseudomonas aeruginosa PAO1 after 24 hrs. The following applies: PAO1, 24 h. Summed up:
as §1

Test [3] concerns Pseudomonas aeruginosa. As to the kind of experiment: Antimicrobial activity against Pseudomonas aeruginosa PAO1 with pvdS mutation after 24 hrs. Particulars: PAO1, 24 h. Put shortly: as §1
For test [4], the system named is Pseudomonas aeruginosa. As to the kind of experiment: Increase in pvdS gene expression in Pseudomonas aeruginosa PAO1 with rpoN mutation at 8 ug/ml after 3 hrs relative to wild type. Summed up: (§2)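 Overnight LB cultures were washed and resuspended in fresh LB with ofloxacin 8 μg/ml. Sampling was at 0, 1, 3 and 5 h, with RNA stabilized immediately. DNase-treated total RNA (~650 ng) was reverse transcribed. qRT-PCR was quantified against external plasmid standard curves and normalized to the rpsL reference gene. Triplicate reactions.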

Test [5] deals with Pseudomonas aeruginosa. As to the kind of experiment: Increase in GFP tagged vqsR protein expression in Pseudomonas aeruginosa PAO1 with rpoN mutation at 8 ug/ml by flow cytometry relative to wild type. Put shortly: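 Strains carried a plasmid GFP reporter driven by the vqsR promoter. Cells were grown in LB broth with carbenicillin 400 μg/ml. Stationary-phase (overnight) cultures were washed, resuspended in fresh LB and given ofloxacin 8 μg/ml. Samples were taken over 0–5 h, washed and resuspended in PBS. Mean fluorescence intensity came from 20,000 events, corrected for background (PAO1 without gfp). Three experiments.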
For orientation: Flow cytometry measures light scatter and fluorescence of single cells or particles in a stream.

In test [6] the test system is Pseudomonas aeruginosa. As to the kind of experiment: Increase in vqsR gene expression in Pseudomonas aeruginosa PAO1 with rpoN mutation at 8 ug/ml relative to wild type. Put shortly:
as §2

Each structure is given as a SMILES string. In brackets after ≈: the same amount, converted by molar mass.

A word on the MBC: it is the smallest concentration meeting the test's criterion for killing. A high value points to less potent killing. Broadly, the MIC is the lowest concentration that inhibits growth of the organism. `O=C(O)c1cn(C2CC2)c2cc(N3CCNCC3)c(F)cc2c1=O` [CIPROFLOXACIN]: the results for the MBC against Pseudomonas aeruginosa [1], against Pseudomonas aeruginosa [2] and in the test on Pseudomonas aeruginosa [3] were 2 µg/mL (≈ 6.04 µM), 0.5 µg/mL (≈ 1.51 µM) and 0.25 µg/mL (≈ 0.754 µM), respectively. Further, the MIC against Pseudomonas aeruginosa [1] came to 0.25 µg/mL (≈ 0.754 µM); with Pseudomonas aeruginosa [2], 0.125 µg/mL (≈ 0.377 µM); in the test on Pseudomonas aeruginosa [3] it was 0.125 µg/mL (≈ 0.377 µM).

With `CC1COc2c(N3CCN(C)CC3)c(F)cc3c(=O)c(C(=O)O)cn1c23` (configuration not stated) [OFLOXACIN], the MBC in the test on Pseudomonas aeruginosa [1] is 2 µg/mL (≈ 5.53 µM); against Pseudomonas aeruginosa [2], 1 µg/mL (≈ 2.77 µM); in the test with Pseudomonas aeruginosa [3], 2 µg/mL (≈ 5.53 µM). Further, the MIC against Pseudomonas aeruginosa [1], with Pseudomonas aeruginosa [2] and against Pseudomonas aeruginosa [3] was 1 µg/mL (≈ 2.77 µM) throughout. The Fold change in the test with Pseudomonas aeruginosa [4] was determined as 30; in the test with Pseudomonas aeruginosa [5] it was 8; in the test on Pseudomonas aeruginosa [6], 2.5.

In the case of `C[C@@H](O)[C@H]1C(=O)N2C(C(=O)O)=C(SCCNC=N)C[C@H]12` [IMIPENEM ANHYDROUS], the MBC in the test with Pseudomonas aeruginosa [1] is 16 µg/mL (≈ 53.4 µM); against Pseudomonas aeruginosa [2], 1 µg/mL (≈ 3.34 µM); in the test on Pseudomonas aeruginosa [3], 4 µg/mL (≈ 13.4 µM). Further, the MIC in the test on Pseudomonas aeruginosa [1], against Pseudomonas aeruginosa [2] and in the test on Pseudomonas aeruginosa [3] was 1 µg/mL (≈ 3.34 µM) each time.

Take `C[C@@H](O)[C@H]1C(=O)N2C(C(=O)[O-])=C(SC3Cn4cnc[n+]4C3)[C@H](C)[C@H]12` (some centres not stated) [BIAPENEM]: the MBC in the test with Pseudomonas aeruginosa [1] was 16 µg/mL (≈ 45.7 µM); in the test on Pseudomonas aeruginosa [2] it was 2 µg/mL (≈ 5.71 µM); against Pseudomonas aeruginosa [3], 1 µg/mL (≈ 2.85 µM). Further, the MIC in the test on Pseudomonas aeruginosa [1], in the test on Pseudomonas aeruginosa [2] and in the test on Pseudomonas aeruginosa [3] was 0.5 µg/mL (≈ 1.43 µM) throughout.
